Published values gathered from unrelated publications.
Effect on: cell growth or viability

COc1cc(Nc2nccc(-c3cnn4nc(OC)ccc34)n2)cc(C(F)(F)F)c1 — IC50 (SK-N-MC; ATP luminescence): 0.13 µM
CCN1C(=O)N(c2c(F)c(OC)cc(OC)c2F)Cc2cnc3[nH]c(CN4CCOCC4)cc3c21 — IC50 (NCI-H716; ATP luminescence; 96 h): 0.00171 µM
Clc1ccc2c(NCCNCc3ccccn3)ccnc2c1 — IC50 (CHO; MTT): 144 µM
NCCOc1cc(NC(=O)c2cc(OCc3ccc(F)cc3)cc(C(=O)Nc3cc(OCCN)c4ccccc4n3)n2)nc2ccccc12 — IC50 (HT-1080; ATP luminescence; 72 h): 1.6 µM
O=[N+]([O-])c1ccc(NC(=S)NN=Cc2ccccn2)cc1 — IC50 (BHK; SRB; 48 h): 54.8 µM
CCCON(Cc1ccc(C(=O)NO)cc1)C(=O)Nc1ccc(N(C)C)cc1 — IC50 (SUP-B15; ATP luminescence; 72 h): 6.62 µM
CN(C)CCCOc1cc(NC(=O)c2cccc(C(=O)Nc3cc(OCCCN(C)C)c4ccccc4n3)n2)nc2ccccc12 — IC50 (HT-1080; ATP luminescence; 72 h): 2.6 µM
CC(C)/N=C1\c2cc(C(N)=O)nc3c(N)c(Cl)c(N)c(c23)N1C — IC50 (HCC4017): 0.48 µM
NCCOc1cc(NC(=O)c2cc(OCc3c[nH]nn3)cc(C(=O)Nc3cc(OCCN)c4ccccc4n3)n2)nc2ccccc12 — IC50 (HT-1080; ATP luminescence; 72 h): 13.5 µM
O=C1Nc2ccccc2C1=Cc1cc2ccccc2nc1Cl — IC50 (CHO; MTT; 72 h): > 100 µM
C[C@H](NC(=O)c1cccc2ccccc12)C(=O)Nc1ccccc1Oc1ccccc1 — IC50 (SH-SY5Y): 4 µM
COc1c(C)c(OC)c2c(c1C)OC(c1ccccc1)CC2=O (centres unmarked) — IC50 (SH-SY5Y; SRB; 72 h): > 50 µM
O=C(NCc1ccc(CO)cc1)c1c[nH]c2ccc(Cl)cc12 — IC50 (T24; MTT): 17 µM
NCCCOc1cc(NC(=O)c2cc(Cl)cc(C(=O)Nc3cc(OCCCN)c4ccccc4n3)n2)nc2ccccc12 — IC50 (HT-1080; ATP luminescence; 72 h): 0.6 µM
Cc1cc(C)cc(COc2cc3c(cc2OCc2cc(C)cc(C)c2)[C@H]2C[C@](O)(Cc4cn(Cc5ccc(-c6ccccc6)cc5)nn4)C[C@H](C)N2CC3)c1 — IC50 (GES1; MTT; 48 h): 2.22 µM
NCCOc1cc(C(=O)Nc2cc(OCCN3CCCC3)c3ccccc3n2)nc(C(=O)Nc2cc(OCCN3CCCC3)c3ccccc3n2)c1 — IC50 (HT-1080; ATP luminescence; 72 h): 0.2 µM
CC(C)C[C@H](NC(=O)[C@H](Cc1ccccc1)NC(=O)c1cnccn1)B(O)O — IC50 (SK-N-MC; ATP luminescence): 0.0078 µM
